What was measured:
Assay type in all cases: functional
Design in all cases: scale not given: the % may be the effect or the level left
CCRF-CEM = test: Growth inhibition of human CCRF-CEM cells assessed tumor cell growth at 10^-5 M
Method in brief: (§1)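 NCI 60-human-tumor-cell-line panel screen. Each compound was tested at a single concentration of 10^-5 M, and percent growth of tumor cells was recorded for each cell line. Growth inhibition was expressed from these percent-growth values.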

HL-60(TB) = test: Growth inhibition of human HL-60(TB) cells assessed tumor cell growth at 10^-5 M
Method in brief: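 HL-60(TB), part of the 60-line panel, tested at a single concentration of 10^-5 M. The read-out is percent tumor cell growth relative to untreated growth.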

K562 = test: Growth inhibition of human K562 cells assessed tumor cell growth at 10^-5 M; method in brief: as §1
MOLT-4 = test: Growth inhibition of human MOLT4 cells assessed tumor cell growth at 10^-5 M; method in brief: as §1
[1] = Growth inhibition of human […] cells assessed tumor cell growth at 10^-5 M; method in brief: as §1
SR = test: Growth inhibition of human SR cells assessed tumor cell growth at 10^-5 M
Method in brief: (§2)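 Single-dose screen at 10^-5 M across the 60 human tumor cell line panel, run to NCI standards. The value is the percent growth of each cell line in the presence of compound. Compounds active at this dose moved on to five-concentration testing (10^-4 to 10^-8 M).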

A549 = test: Growth inhibition of human A549 cells assessed tumor cell growth at 10^-5 M; method in brief: as §1
EKVX = test: Growth inhibition of human EKVX cells assessed tumor cell growth at 10^-5 M; method in brief: as §1
HOP-62 = test: Growth inhibition of human HOP62 cells assessed tumor cell growth at 10^-5 M; method in brief: as §1
HOP-92 = test: Growth inhibition of human HOP92 cells assessed tumor cell growth at 10^-5 M; method in brief: as §1
NCI-H226 = test: Growth inhibition of human NCI-H226 cells assessed tumor cell growth at 10^-5 M; method in brief: as §1
NCI-H23 = test: Growth inhibition of human NCI-H23 cells assessed tumor cell growth at 10^-5 M; method in brief: as §1
NCI-H322M = test: Growth inhibition of human NCI-H322M cells assessed tumor cell growth at 10^-5 M; method in brief: as §1
NCI-H460 = test: Growth inhibition of human NCI-H460 cells assessed tumor cell growth at 10^-5 M; method in brief: as §1
NCI-H522 = test: Growth inhibition of human NCI-H522 cells assessed tumor cell growth at 10^-5 M; method in brief: as §1
COLO 205 = test: Growth inhibition of human COLO205 cells assessed tumor cell growth at 10^-5 M; method in brief: as §1
HCC 2998 = test: Growth inhibition of human HCC2998 cells assessed tumor cell growth at 10^-5 M; method in brief: as §1
HCT-116 = test: Growth inhibition of human HCT116 cells assessed tumor cell growth at 10^-5 M; method in brief: as §1
HCT-15 = test: Growth inhibition of human HCT15 cells assessed tumor cell growth at 10^-5 M; method in brief: as §1
HT-29 = test: Growth inhibition of human HT-29 cells assessed tumor cell growth at 10^-5 M; method in brief: as §1
KM12 = test: Growth inhibition of human KM12 cells assessed tumor cell growth at 10^-5 M; method in brief: as §1
SW-620 = test: Growth inhibition of human SW620 cells assessed tumor cell growth at 10^-5 M; method in brief: as §2
SF-268 = test: Growth inhibition of human SF268 cells assessed tumor cell growth at 10^-5 M; method in brief: as §1
SF-295 = test: Growth inhibition of human SF295 cells assessed tumor cell growth at 10^-5 M; method in brief: as §1
SF-539 = test: Growth inhibition of human SF539 cells assessed tumor cell growth at 10^-5 M; method in brief: as §1
SNB-19 = test: Growth inhibition of human SNB19 cells assessed tumor cell growth at 10^-5 M; method in brief: as §2
SNB-75 = test: Growth inhibition of human SNB75 cells assessed tumor cell growth at 10^-5 M; method in brief: as §2
U-251 = test: Growth inhibition of human U251 cells assessed tumor cell growth at 10^-5 M; method in brief: as §2
LOX IMVI = test: Growth inhibition of human LOXIMVI cells assessed tumor cell growth at 10^-5 M; method in brief: as §1
Malme-3M = test: Growth inhibition of human MALME-3M cells assessed tumor cell growth at 10^-5 M; method in brief: as §1
M14 = test: Growth inhibition of human M14 cells assessed tumor cell growth at 10^-5 M; method in brief: as §1
MDA-MB-435 = test: Growth inhibition of human MDA-MB-435 cells assessed tumor cell growth at 10^-5 M; method in brief: as §1
SK-MEL-2 = test: Growth inhibition of human SK-MEL-2 cells assessed tumor cell growth at 10^-5 M; method in brief: as §1
SK-MEL-28 = test: Growth inhibition of human SK-MEL-28 cells assessed tumor cell growth at 10^-5 M; method in brief: as §1
SK-MEL-5 = test: Growth inhibition of human SK-MEL-5 cells assessed tumor cell growth at 10^-5 M; method in brief: as §1
UACC-257 = test: Growth inhibition of human UACC257 cells assessed tumor cell growth at 10^-5 M; method in brief: as §2
UACC-62 = test: Growth inhibition of human UACC62 cells assessed tumor cell growth at 10^-5 M; method in brief: as §2
IGROV-1 = test: Growth inhibition of human IGROV1 cells assessed tumor cell growth at 10^-5 M; method in brief: as §1
OVCAR-3 = test: Growth inhibition of human OVCAR3 cells assessed tumor cell growth at 10^-5 M; method in brief: as §1
OVCAR-4 = test: Growth inhibition of human OVCAR4 cells assessed tumor cell growth at 10^-5 M; method in brief: as §1
OVCAR-5 = test: Growth inhibition of human OVCAR5 cells assessed tumor cell growth at 10^-5 M; method in brief: as §1
OVCAR-8 = test: Growth inhibition of human OVCAR8 cells assessed tumor cell growth at 10^-5 M; method in brief: as §1
NCI/ADR-RES = test: Growth inhibition of human NCI/ADR-RES cells assessed tumor cell growth at 10^-5 M; method in brief: as §1
SK-OV-3 = test: Growth inhibition of human SKOV3 cells assessed tumor cell growth at 10^-5 M; method in brief: as §1
786-0 = test: Growth inhibition of human 786-0 cells assessed tumor cell growth at 10^-5 M; method in brief: as §1
A498 = test: Growth inhibition of human A498 cells assessed tumor cell growth at 10^-5 M; method in brief: as §1
ACHN = test: Growth inhibition of human ACHN cells assessed tumor cell growth at 10^-5 M; method in brief: as §1
CAKI-1 = test: Growth inhibition of human Caki1 cells assessed tumor cell growth at 10^-5 M; method in brief: as §1
RXF 393 = test: Growth inhibition of human RXF393 cells assessed tumor cell growth at 10^-5 M; method in brief: as §1
SN12C = test: Growth inhibition of human SN12C cells assessed tumor cell growth at 10^-5 M; method in brief: as §1
TK-10 = test: Growth inhibition of human TK10 cells assessed tumor cell growth at 10^-5 M; method in brief: as §2
UO-31 = test: Growth inhibition of human UO31 cells assessed tumor cell growth at 10^-5 M; method in brief: as §2
PC-3 = test: Growth inhibition of human PC3 cells assessed tumor cell growth at 10^-5 M; method in brief: as §1
DU-145 = test: Growth inhibition of human DU145 cells assessed tumor cell growth at 10^-5 M; method in brief: as §1
MCF7 = test: Growth inhibition of human MCF7 cells assessed tumor cell growth at 10^-5 M; method in brief: as §1
MDA-MB-231 = test: Growth inhibition of human MDA-MB-231 cells assessed tumor cell growth at 10^-5 M; method in brief: as §1
[2] = Growth inhibition of human Hs 578T cells assessed tumor cell growth at 10^-5 M; method in brief: as §1
BT-549 = test: Growth inhibition of human BT549 cells assessed tumor cell growth at 10^-5 M; method in brief: as §1
T47D = test: Growth inhibition of human T47D cells assessed tumor cell growth at 10^-5 M; method in brief: as §2
MDA-MB-468 = test: Growth inhibition of human MDA-MB-468 cells assessed tumor cell growth at 10^-5 M; method in brief: as §1

CC1=NN(c2cccc(Cl)c2)C(=O)/C1=C\c1cn(Cc2ccccc2)c2ccccc12
Activity (CCRF-CEM): 109.04% | Activity (HL-60(TB)): 99.67% | Activity (K562): 93.59% | Activity (MOLT-4): 89.6% | Activity [1]: 88.18% | Activity (SR): 86.52% | Activity (A549): 90.89% | Activity (EKVX): 82.36% | Activity (HOP-62): 81.96% | Activity (HOP-92): 94.45% | Activity (NCI-H226): 16.9% | Activity (NCI-H23): 88.9% | Activity (NCI-H322M): 105.8% | Activity (NCI-H460): 55.83% | Activity (NCI-H522): 86.7% | Activity (COLO 205): 96.36% | Activity (HCC 2998): 109.37% | Activity (HCT-116): 81.87% | Activity (HCT-15): 97.68% | Activity (HT-29): 93.03% | Activity (KM12): 93.39% | Activity (SW-620): 93.2% | Activity (SF-268): 95.57% | Activity (SF-295): 74.11% | Activity (SF-539): 96.45% | Activity (SNB-19): 93.46% | Activity (SNB-75): 80.99% | Activity (U-251): 89.34% | Activity (LOX IMVI): 87% | Activity (Malme-3M): 92.02% | Activity (M14): 93.78% | Activity (MDA-MB-435): 106.21% | Activity (SK-MEL-2): 90.21% | Activity (SK-MEL-28): 98.38% | Activity (SK-MEL-5): 90.4% | Activity (UACC-257): 93.1% | Activity (UACC-62): 78.13% | Activity (IGROV-1): 85.79% | Activity (OVCAR-3): 95.7% | Activity (OVCAR-4): 88.56% | Activity (OVCAR-5): 43.95% | Activity (OVCAR-8): 97.42% | Activity (NCI/ADR-RES): 100.71% | Activity (SK-OV-3): 71.03% | Activity (786-0): 100.84% | Activity (A498): 89.58% | Activity (ACHN): 84.07% | Activity (CAKI-1): 89.4% | Activity (RXF 393): 92.68% | Activity (SN12C): 101.76% | Activity (TK-10): 154.6% | Activity (UO-31): 71.93% | Activity (PC-3): 84.66% | Activity (DU-145): 103.96% | Activity (MCF7): 72.9% | Activity (MDA-MB-231): 89.94% | Activity [2]: 90.49% | Activity (BT-549): 107.13% | Activity (T47D): 67.17% | Activity (MDA-MB-468): 76.71%

Reference: ChEMBL document CHEMBL1811814, “Synthesis and evaluation of indole, pyrazole, chromone and pyrimidine based conjugates for tumor growth inhibitory activities--development of highly efficacious cytotoxic agents” (Eur J Med Chem, 2010)
